According to ChEMBL document CHEMBL1131504, “(Z)- and (E)-2-((hydroxymethyl)cyclopropylidene)methyladenine and -guanine. New nucleoside analogues with a broad-spectrum antiviral activity” (J Med Chem, 1998):

How the values were obtained:
[1] = system: CEM-SS; assay: Cytotoxicity on CEM-SS cells; type: functional, cell-based; details: Homo sapiens
Method in brief: (§1)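 Visual cytotoxicity: microscopic inspection of stationary uninfected CEM or CEM-SS cells from suspension cultures.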

[2] = system: CCRF-CEM; assay: Inhibitory concentration against mitochondrial DNA synthesis CEM cells; type: functional, cell-based; details: Homo sapiens
Method in brief: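 CEM cells (2 × 10^5/mL) in RPMI 1640 + 10% dialyzed FBS with compound, re-split with fresh drug on days 4 and 6. On day 8, 1 × 10^5 cells lysed with RNase A and proteinase K, slot-blotted, probed with a mitochondrial DNA-specific probe.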

[3] = system: CCRF-CEM; assay: Cytotoxicity was measured on CEM cells infected with Herpes Simplex virus […]; type: functional, cell-based; details: Homo sapiens
[4] = system: Daudi; assay: Cytotoxicity on Daudi cells at time of […] in cells not effected by the virus.; type: functional, cell-based; details: Homo sapiens
[5] = system: Daudi; assay: Inhibitory concentration against epstein-barr virus (EBV) infected daudi cells was determined; type: functional, cell-based; details: Homo sapiens
Method in brief: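 Daudi cells infected with P3HR-1 EBV at 0.1–0.2 moi for 45 min at 37 °C, washed, then incubated 48 h with serially diluted drug in RPMI-1640. Acetone-fixed cells stained with anti-VCA monoclonal antibody and FITC anti-mouse IgG, Evans Blue counterstain; 500 cells counted, VCA-positive fraction used for IC50.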

[6] = system: Human alphaherpesvirus 1; assay: Inhibitory concentration against herpes simplex virus type 1 (HSV-1) was determined by enzyme-linked immunosorbent assay (ELISA); type: functional, organism-based
[7] = Cytotoxicity on H-1 cells at time of HCMV plaque enumeration in cells not effected by the virus.; type: functional, cell-based; details: Homo sapiens
[8] = system: HFF; assay: Cytotoxicity on stationary HFF cells at time of HCMV plaque enumeration in cells not effected by the virus.; type: functional, cell-based; details: Homo sapiens
Method in brief: (§2)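 Visual cytotoxicity scored microscopically on stationary HFF or MEF cells not affected by virus, at the time of HCMV or MCMV plaque enumeration.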

[9] = system: HFF; assay: IC50 value was evaluated by measuring the %inhibition of Human Herpes Virus 6(HHV-6) infected […] cells using ELISA assay; type: functional, cell-based
[10] = system: HFF; assay: IC50 value was evaluated by measuring the %inhibition of Varicella Zoster virus(VZV) infected HFF cells using plaque reduction assay.; type: functional, cell-based; details: Homo sapiens
Method in brief: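 HFF cells plated 2 days earlier and infected with VZV (20–30 plaques/well) for 1 h. Six 1:5 drug dilutions in MEM + 2% FBS, no antibody overlay, duplicate wells; extra medium on day 5, 10 days total at 37 °C. Neutral red stain, plaques counted; IC50 from regression.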

[11] = system: HFF; assay: Inhibitory concentration against herpes simplex virus type 1 (HSV-1) infected HFF cells was determined by cytopathic effect inhibition assay; type: functional, cell-based; details: Homo sapiens
Method in brief: (§3)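 HFF cells (low passage) seeded 24 h before in MEM + 10% FBS; drug in MEM + 2% FBS, serial 1:5 dilutions in triplicate, 1 h pre-incubation, then HSV-1 or HSV-2 at 1000 pfu/well. Incubated 3 days at 37 °C, crystal violet/ethanol/formaldehyde stain, absorbance at 630 nm; IC50 by linear regression of % inhibition vs log concentration.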

[12] = system: HFF; assay: Inhibitory concentration against human cytomegalovirus replication in HFF cells was determined by cytopathic effect inhibition assay; type: functional, cell-based
Method in brief: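 HFF cells seeded 24 h before; serial 1:5 drug dilutions in MEM + 2% FBS in triplicate, 1 h, then 2500 pfu/well CMV. Incubated 14 days at 37 °C with 50 μL MEM added on day 7; crystal violet stain, read at 630 nm. IC50 from regression.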

[13] = system: HFF; assay: Inhibitory concentration against human cytomegalovirus replication in HFF cells was determined by plaque reduction assay; type: functional, cell-based
Method in brief: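 HFF cells infected with HCMV Towne (~100 pfu/cm2). After adsorption, drug added to duplicate wells at four to eight concentrations; 8–10 days at 37 °C, crystal violet stain, microscopic plaques counted. % plaque reduction vs no-drug control; IC50 by linear regression vs log concentration.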

[14] = system: HFF; assay: Inhibitory concentration against human cytomegalovirus replication in HFF cells was determined by yield reduction assay; type: functional
Method in brief: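 HFF cells (12 500/well) infected with HCMV at moi 0.5–1 and exposed to compound in duplicate at 100 to 0.14 μM for 4 days at 37 °C. After freeze–thaw, supernatants serially diluted onto fresh HFF monolayers and plaques titered; IC90 reported.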

[15] = system: HFF; assay: Compound was tested against HFF cells infected with herpes simplex virus type 2 (HSV-2) by cytopathic effect inhibition assay; type: functional, cell-based; details: Homo sapiens; method in brief: as §3
[16] = system: HepG2; assay: Inhibitory concentration against hepatitis B virus infected 2.2.15 cells; type: functional, cell-based; details: Homo sapiens
Method in brief: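 HBV-producing 2.2.15 cells in MEM + 10% FBS; compounds added on days 6 and 9, 6 days of exposure. Virions in the medium precipitated with PEG/NaCl, DNA extracted, run on 0.8% agarose, Southern blotted with 32P HBV probe, quantified by densitometry.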

[17] = system: KB; assay: Cytotoxicity was evaluated by measuring the inhibition of KB cell growth.; type: functional, cell-based; details: Homo sapiens
Method in brief: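 KB cells at 3000–5000/well, overnight at 37 °C, compound added in triplicate at eight concentrations. Growth over 48 h (two population doublings), then ethanol fixation, 0.1% crystal violet stain, eluted dye read at 570 nm; quadruplicate assays. IC50 by linear regression of % inhibition vs log concentration.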

[18] = system: MEF; assay: Inhibitory concentration against murine cytomegalovirus replication in MEF cells was determined by plaque reduction assay; type: functional, cell-based; details: Mus musculus
Method in brief: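 MEF cells plated 2 days earlier and infected with MCMV (20–30 plaques/well) for 1 h. Six 1:5 drug dilutions in MEM + 2% FBS, duplicate wells, 7 days at 37 °C, 1.5% neutral red stain, plaques counted; IC50 by linear regression vs log concentration.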

[19] = system: Vero; assay: Compound was tested against vero cells infected with herpes simplex virus type 2 (HSV-2); type: functional, cell-based; details: Chlorocebus sabaeus
Method in brief: (§4)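 Confluent Vero monolayers (RPMI + 5% FBS + 0.1% methylcellulose) infected 1 h with HSV-1 KOS or HSV-2 333 at 20 or 100 pfu/well. Drug overlay in RPMI + 2% dialyzed FBS + 0.1% methylcellulose, 48–72 h at 37 °C, 5% CO2. Crystal violet stain, plaques counted; IC50 by linear regression of % inhibition vs log concentration.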

[20] = system: Vero; assay: Inhibitory concentration against herpes simplex virus type 1 (HSV-1) infected vero cells was determined; type: functional, cell-based; details: Chlorocebus sabaeus; method in brief: as §4
[21] = Inhibitory concentration against epstein-barr virus (EBV) infected H-1 cells was determined; type: functional, cell-based; details: Homo sapiens
Method in brief: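 H-1 cells (high-yield EBV producer from P3HR-1) kept in log growth, seeded at 2 × 10^5/well with drug in RPMI 1640 + 10% dialyzed FBS for 5 days at 37 °C. Lysates treated with RNase A and proteinase K, slot-blotted, probed with 32P EBV EcoRI C fragment; normalized to Alu DNA vs untreated cells by densitometry.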

[22] = system: MEF; assay: Cytotoxicity on stationary MEF cells at time of MCMV plaque enumeration in cells not effected by the virus.; type: functional, cell-based; details: Mus musculus; method in brief: as §2
[23] = system: CCRF-CEM; assay: Cytotoxicity on CEM cells; type: functional, cell-based; details: Homo sapiens; method in brief: as §1

## Nc1ncnc2c1ncn2/C=C1/CC1CO (stereo not drawn)
[1]
  IC50: > 100 µM
[2]
  IC50: > 50 µM
[3]
  IC50: > 100 µM
[4]
  IC50: 368 µM
[5]
  IC50: 3.2 µM
[6]
  IC50: 33 µM
[7]
  IC50: > 50 µM
[8]
  IC50: > 100 µM
[9]
  IC50: 14 µM
[10]
  IC50: 2.5 µM
[11]
  IC50: < 0.14 µM
[12]
  IC50: 1 µM
[13]
  IC50: 2.1 µM
[14]
  IC90: 1.1 µM
[15]
  IC50: 10.6 µM
[16]
  IC50: 2 µM
[17]
  IC50: 78 µM
[18]
  IC50: 2.1 µM
[19]
  IC50: 59 µM
[20]
  IC50: 28 µM
[21]
  IC50: 0.2 µM
[22]
  IC50: > 92 µM

## Nc1ncnc2c1ncn2/C=C1\CC1CO (stereo not drawn)
[1]
  IC50: > 100 µM
[2]
  IC50: > 50 µM
[3]
  IC50: > 100 µM
[4]
  IC50: > 230 µM
[5]
  IC50: 71.4 µM
[6]
  IC50: > 100 µM
[7]
  IC50: > 50 µM
[8]
  IC50: > 100 µM
[9]
  IC50: > 100 µM
[10]
  IC50: 90.2 µM
[11]
  IC50: 36 µM
[12]
  IC50: 395 µM
[13]
  IC50: > 100 µM
[14]
  IC90: > 100 µM
[15]
  IC50: 395 µM
[16]
  IC50: > 10 µM
[17]
  IC50: > 100 µM
[19]
  IC50: > 100 µM
[20]
  IC50: > 100 µM
[21]
  IC50: 3 µM

## Nc1nc(Cl)c2c(ncn2/C=C2/CC2CO)n1 (stereo not drawn)
[1]
  IC50: > 100 µM
[2]
  IC50: > 50 µM
[3]
  IC50: 80 µM
[4]
  IC50: > 199 µM
[5]
  IC50: 1.2 µM
[6]
  IC50: 31 µM
[7]
  IC50: > 50 µM
[8]
  IC50: > 100 µM
[9]
  IC50: 50 µM
[10]
  IC50: > 518 µM
[11]
  IC50: > 79.5 µM
[12]
  IC50: 5.6 µM
[13]
  IC50: 5 µM
[14]
  IC90: 0.8 µM
[15]
  IC50: > 79.5 µM
[16]
  IC50: > 10 µM
[17]
  IC50: > 100 µM
[18]
  IC50: 0.3 µM
[19]
  IC50: 55 µM
[20]
  IC50: 52 µM
[21]
  IC50: 0.7 µM
[22]
  IC50: 270 µM

## Nc1nc(O)c2ncn(/C=C3\CC3CO)c2n1 (stereo not drawn)
[1]
  IC50: > 100 µM
[2]
  IC50: > 100 µM
[3]
  IC50: > 100 µM
[4]
  IC50: > 206 µM
[5]
  IC50: > 206 µM
[6]
  IC50: 100 µM
[7]
  IC50: > 50 µM
[8]
  IC50: > 100 µM
[9]
  IC50: > 100 µM
[10]
  IC50: 263 µM
[11]
  IC50: > 413 µM
[12]
  IC50: > 413 µM
[13]
  IC50: > 100 µM
[15]
  IC50: > 413 µM
[16]
  IC50: > 10 µM
[17]
  IC50: > 100 µM
[19]
  IC50: > 100 µM
[20]
  IC50: > 100 µM
[21]
  IC50: > 50 µM

## Nc1nc(Cl)c2ncn(/C=C3\CC3CO)c2n1 (stereo not drawn)
[1]
  IC50: > 100 µM
[3]
  IC50: 60 µM
[4]
  IC50: > 199 µM
[5]
  IC50: 143 µM
[6]
  IC50: > 100 µM
[7]
  IC50: < 50 µM
[11]
  IC50: > 79.5 µM
[12]
  IC50: > 79.5 µM
[13]
  IC50: > 100 µM
[14]
  IC90: 11 µM
[15]
  IC50: > 79.5 µM
[16]
  IC50: > 10 µM
[17]
  IC50: > 100 µM
[19]
  IC50: > 100 µM
[20]
  IC50: 95 µM
[21]
  IC50: > 10 µM

## Nc1nc2c(ncn2COC(CO)CO)c(=O)[nH]1 [GANCICLOVIR]
[12]
  IC50: 2.6 µM
[13]
  IC50: 7.4 µM
[14]
  IC90: 1.6 µM
[18]
  IC50: 3.4 µM

## Nc1nc(O)c2ncn(/C=C3/CC3CO)c2n1 (stereo not drawn) [SYNGUANOL]
[1]
  IC50: > 100 µM
[2]
  IC50: > 100 µM
[3]
  IC50: > 100 µM
[4]
  IC50: > 214 µM
[5]
  IC50: 5.6 µM
[6]
  IC50: 100 µM
[7]
  IC50: > 50 µM
[8]
  IC50: > 100 µM
[9]
  IC50: 42.5 µM
[10]
  IC50: 61.3 µM
[11]
  IC50: 61.7 µM
[12]
  IC50: 0.04 µM
[13]
  IC50: 2.1 µM
[14]
  IC90: 1.8 µM
[15]
  IC50: > 413 µM
[16]
  IC50: 10 µM
[17]
  IC50: > 100 µM
[18]
  IC50: 0.3 µM
[19]
  IC50: > 100 µM
[20]
  IC50: 85 µM
[21]
  IC50: 0.3 µM
[22]
  IC50: > 429 µM

## Nc1ccn([C@H]2CC[C@@H](CO)O2)c(=O)n1 [ZALCITABINE]
[2]
  IC50: 0.07 µM
[23]
  IC50: 10 µM
[16]
  IC50: 1.4 µM
